Diaphorase inh: diaphorase inhibitors and chemical oxidizers, primary screen, counter-screen for diaphorase-coupled primary assays, biochemical, uHTS, resorufin fluorescence; diaphorase resazurin-to-resorufin fluorescence, NADH, 16 min; bacterial (C. kluyveri) enzyme, not human; inhibition, % at 20 µM; actives 0.69% (n = 190,000);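 active = primary screen inhibition at 20 µM above a set limit, cut at about 50% in these data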
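Test system: diaphorase enzyme from Clostridium kluyveri; amount: diaphorase at 0.14 U/mL in enzyme working solution; detection: fluorescence of resorufin formed from resazurin, Ex 544/Em 590 nm; times: reaction incubation of 16 min at room temperature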
HKDC1 inh: HKDC1 hexokinase inhibitors, primary screen, biochemical, fluorescence, uHTS; Q2TB90; recombinant HKDC1, G6PDH/diaphorase resazurin coupled fluorescence; inhibition, % at 20 µM; actives 0.16% (n = 340,000); AID 493160, 2011;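 active = inhibition above about 35% when tested at 20 µM, limit read from the data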
Target sequence (Q2TB90 whole entry, looked up): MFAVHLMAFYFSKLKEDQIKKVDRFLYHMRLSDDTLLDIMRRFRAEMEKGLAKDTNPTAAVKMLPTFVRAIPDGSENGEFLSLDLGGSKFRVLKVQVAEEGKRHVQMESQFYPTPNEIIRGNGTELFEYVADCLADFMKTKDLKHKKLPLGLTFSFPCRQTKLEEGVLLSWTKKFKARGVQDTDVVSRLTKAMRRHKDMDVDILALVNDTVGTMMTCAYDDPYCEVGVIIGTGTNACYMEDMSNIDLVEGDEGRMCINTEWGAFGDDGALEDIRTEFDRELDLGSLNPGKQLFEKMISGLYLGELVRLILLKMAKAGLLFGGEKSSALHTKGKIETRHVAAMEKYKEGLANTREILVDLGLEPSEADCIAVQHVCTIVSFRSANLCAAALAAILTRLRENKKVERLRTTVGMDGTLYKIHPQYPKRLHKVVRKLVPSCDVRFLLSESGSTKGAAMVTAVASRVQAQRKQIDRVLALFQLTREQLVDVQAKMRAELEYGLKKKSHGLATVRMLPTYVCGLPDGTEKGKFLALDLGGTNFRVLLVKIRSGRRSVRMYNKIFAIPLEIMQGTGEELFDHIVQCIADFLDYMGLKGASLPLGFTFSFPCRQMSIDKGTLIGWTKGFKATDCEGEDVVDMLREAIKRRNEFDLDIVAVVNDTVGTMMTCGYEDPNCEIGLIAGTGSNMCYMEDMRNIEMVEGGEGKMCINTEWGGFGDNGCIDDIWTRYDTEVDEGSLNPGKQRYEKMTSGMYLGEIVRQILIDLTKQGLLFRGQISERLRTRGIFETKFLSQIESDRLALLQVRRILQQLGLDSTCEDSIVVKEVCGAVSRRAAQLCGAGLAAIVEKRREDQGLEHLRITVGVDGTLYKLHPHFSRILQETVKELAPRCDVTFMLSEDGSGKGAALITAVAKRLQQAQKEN
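Material – in-house recombinant HK5 (HKDC1) enzyme · Quantity – HKDC1 at 5 µg/mL · Buffer or medium – pH 8.0 Tris buffer with 10 mM MgCl2 · Reagent – glucose with 1 mM ATP · Dosing – single 20 µM dose · Times – reaction time 90 min, room temperature, protected from light · Technique – resorufin fluorescence at 613 nm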
PfG6PD inh: PfG6PD enzyme inhibitors, primary screen, biochemical, fluorescence intensity, uHTS; inhibition, % at 20 µM; actives 0.78% (n = 350,000); PfGluPho enzyme, NADPH resazurin-diaphorase fluorescence;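 active = inhibition reaching at least a set limit at 20 µM in the primary screen, cut at about 59% in these data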
G6PDH CS: L. mesenteroides G6PDH inhibitors, counter-screen for G6PDH-coupled screening assays, biochemical, Leuconostoc mesenteroides enzyme. inhibition, % at 5 µM. Purified L. mesenteroides G6PDH, diaphorase/resazurin coupled fluorescence, 45 min. actives 0.12% (n = 200,000). AID 1020, 2008. glucose-6-phosphate dehydrogenase [Leuconostoc mesenteroides]; in the data active = inhibition above about 50%
Each line names hits and unclear results; the compound was inactive in the other large screens. Shown are actives, neighbours in structure and some others; about 1.2% of the full set was active somewhere.

O=[N+]([O-])c1cc2c(cc1/C=N/n1c(-c3ccccc3)n[nH]c1=S)OCO2	Diaphorase inh 55
COc1cc(NS(=O)(=O)c2ccc(C)cc2C)cc(OC)c1OC	none
O=C(O)COn1c(-c2ccccc2)nc2ccc([N+](=O)[O-])cc21	Diaphorase inh 50.4
c1ccc(Nc2cccc(Nc3ccccc3)n2)cc1	Diaphorase inh 55
O=C1Nc2cc(C(=O)NCCN3CCCCCC3)ccc2S/C1=C\c1ccccc1	PfG6PD inh 89.5 (no result: Diaphorase inh, G6PDH CS)
COc1ccc(-n2c(SCC(=O)C(C)(C)C)nc3c(sc(=S)n3-c3ccccc3)c2=O)c(OC)c1	PfG6PD inh 78 (no result: Diaphorase inh, G6PDH CS)
Cc1ccc(C(=O)NCCc2c[nH]c3ccccc23)s1	none (no result: Diaphorase inh, G6PDH CS)
O=C(NCC1CCCO1)c1cccc(S(=O)(=O)Nc2ccc(SC(F)F)cc2)c1 (centres undefined)	none (no result: Diaphorase inh, G6PDH CS)
CC(C)(CNCc1ccccc1)NS(=O)(=O)c1ccccc1	none (no result: Diaphorase inh, G6PDH CS)
CC(SCc1ccccc1)C(=O)N/N=C/c1cc2c(cc1Br)OCO2 (centres undefined)	Diaphorase inh 50.9
O=C(NCCC1CCCCN1S(=O)(=O)c1ccc(F)cc1)C(=O)Nc1ccccc1 (centres undefined)	none (no result: Diaphorase inh, G6PDH CS)
Cc1ccc2[nH]c(=O)c(C(c3nnnn3CC3CCCO3)N3CCc4ccccc4C3)cc2c1 (centres undefined)	Diaphorase inh 63
O=[N+]([O-])c1c(NCCO)cc(N2CCCCCC2)c2nonc12	none (no result: Diaphorase inh, G6PDH CS)
CN1C=C/C(=C\c2cc[n+](C)c3ccccc23)c2ccccc21	Diaphorase inh 55, G6PDH CS 60
CCN(CC)CCOC(=O)/C=C/c1ccccc1	none (no result: Diaphorase inh, G6PDH CS)
CC(C)N1CC=C2C(C#N)=C(N)C(C#N)(C#N)[C@H](c3ccoc3)[C@H]2C1	Diaphorase inh 61.8 (no result: HKDC1 inh, PfG6PD inh)
CC(C)C[C@@]12C(=O)N(c3cccc(F)c3)C(=O)N1[C@H](c1ccc(F)cc1)[C@@H]1C(=O)N(C3CCCCC3)C(=O)[C@@H]12	none (no result: Diaphorase inh, G6PDH CS)
COc1ccccc1N(CC(=O)NCc1ccc2c(c1)OCO2)C(=O)CCC(=O)Nc1nccs1	none (no result: Diaphorase inh, G6PDH CS)
Cc1cccc(-n2nc(C)c3c(C(=O)O)cc(-c4cccs4)nc32)c1	Diaphorase inh 52
CC1CCCCC1NC(=O)CN(C)S(=O)(=O)c1ccc2c(c1)CCC(=O)N2 (centres undefined)	none (no result: Diaphorase inh, G6PDH CS)
O=C(CSc1nc2ccccc2s1)Nc1ccc(Cl)c(C(=O)O)c1	none
Cc1ccccc1NC(=O)CN1C(=O)S/C(=C\c2ccc(-c3cc(C(=O)O)ccc3C)o2)C1=O	Diaphorase inh 67
O=C(CCN1CCCCC1)NNC(=S)NC(=O)c1ccc(Br)cc1	none
Cc1ccc([N+](=O)[O-])cc1-c1[nH]c(-c2ccc(O)c(O)c2)nc1-c1ccccc1	Diaphorase inh 64
O=C(O)/C(=C\c1ccc(Cl)c([N+](=O)[O-])c1)c1ccc(S(=O)(=O)N2CCCC2)s1	none (no result: Diaphorase inh, G6PDH CS)
CN(C)/C=C1\Oc2ccc3ccccc3c2C1=O	Diaphorase inh 70.5
COc1ccc(C(=O)c2c3ccc(OC)cc3[n+]([O-])n2Cc2ccc(C(N)=O)cc2)cc1	none (no result: Diaphorase inh, G6PDH CS)
CC1(C)CSC(C)(C)C(=O)N1	none (no result: Diaphorase inh, G6PDH CS)
CCCCNC(=O)Oc1cc(CCl)on1	Diaphorase inh 70 (no result: HKDC1 inh, PfG6PD inh)
O=C(CSc1nc(-c2ccccc2)nc2c1Cc1ccccc1O2)Nc1ccccc1	none (no result: HKDC1 inh, PfG6PD inh)
O=[N+]([O-])c1ccccc1N/N=C1\CC2CC=CC12 (centres undefined)	Diaphorase inh 61
O=C(NCc1ccco1)c1sc(=S)n2c1[nH]c(=O)c1ccccc12	Diaphorase inh 67.0
Cc1ccc2cc(C3C(C#N)=C(N)Oc4c3ccc3cccnc43)c(=O)[nH]c2c1 (centres undefined)	none
Cc1noc(C)c1NC(=O)Nc1ccc2c(c1)C(=O)N([C@H](C)CO)C[C@H](C)[C@@H](CN(C)S(=O)(=O)c1cccs1)O2	none (no result: Diaphorase inh, G6PDH CS)
CC(OC(=O)CN1C(=O)NC2(CCCC2)C1=O)C(=O)Nc1cccc(Cl)c1 (centres undefined)	none (no result: Diaphorase inh, G6PDH CS)
COc1cccc(/C=N/Nc2nc3ccccc3n3cnnc23)c1O	Diaphorase inh 66
NC(=O)C1CCN(c2nc(-c3ccc(Br)cc3)cs2)CC1	none
Cc1ccc2ccccc2[n+]1CCCS(=O)(=O)[O-]	none
CN(C)NC(=S)NC(=O)C12CC3CC(CC(C3)C1)C2	none
COc1ccc(/C=C(\NC(=O)c2ccc(C)cc2)C(=O)N2CCCCC2)cc1	none (no result: Diaphorase inh, G6PDH CS)
COC1=C(OC)C(=O)C(CCCCCCCCCCO)=C(C)C1=O	Diaphorase inh 57.4, G6PDH CS 62.6 (no result: HKDC1 inh, PfG6PD inh)
CC1CCCCC12NC(=O)N(CC(=O)OCc1cccc(F)c1)C2=O (centres undefined)	none (no result: Diaphorase inh, G6PDH CS)
S=c1[nH]nc(-c2ccco2)n1/N=C/C=C/c1ccco1	Diaphorase inh 64
Cc1cc(C#N)c(C)c(SCc2[nH]nc3c2C(c2ccccc2)C(C#N)=C(N)O3)n1 (centres undefined)	Diaphorase inh 54.2
CC(C)CCSc1cc(NCCO)c([N+](=O)[O-])c2nonc12	Diaphorase inh 80
Cc1nnc(Sc2cc(NCCCO)c([N+](=O)[O-])c3nonc23)s1	Diaphorase inh 59, PfG6PD inh 77
Cc1ccc(OCCC(=O)NNC(=O)c2ccccc2F)cc1	none (no result: Diaphorase inh, G6PDH CS)
COc1ccc2cc(C(N)=O)/c(=N/NC(=O)c3ccco3)oc2c1	Diaphorase inh 76
COc1cc(C2CC(=O)NC3=C2C(=O)CC(C)(C)C3)cc(OC)c1O (centres undefined)	G6PDH CS 50
O=C(C1=C[C@@H](c2ccc(C(F)(F)F)cc2)C[C@@H](OCc2ccc(CO)cc2)O1)N1CCOCC1	none
O=C1C2=C(c3ccccc31)[N+](=O)[C@@H]1CCCC[C@@H]1N2[O-]	Diaphorase inh 76
CC(C)N1C(=O)CC(Nc2cccc3cccc(N)c23)C1=O (centres undefined)	Diaphorase inh 52
CC(=O)N/N=C/c1c(C)[nH]n(-c2ccccc2)c1=O	Diaphorase inh 55.8
Cc1cccc(OCC(=O)N(C)CC(=O)Nc2cccc(F)c2)c1C	none (no result: Diaphorase inh, G6PDH CS)
[O-]/[N+](=C/c1ccc(F)cc1)c1ccccc1	none
COc1ccc(CCNC(=O)C(=O)NCC2CCCN2S(=O)(=O)c2ccc(OC)cc2)cc1 (centres undefined)	none (no result: Diaphorase inh, G6PDH CS)
COc1ccc(/C=C(/NC(=O)c2ccccc2)C(=O)N/N=C/c2cccs2)cc1OC	none
COc1ccc2ccccc2c1C(=O)/C=C\c1ccoc1	Diaphorase inh 52
S=c1[nH]nc(-c2ccncc2)n1/N=C/C=C/c1ccccc1	none (no result: Diaphorase inh, G6PDH CS)
CC(C)/C(=N/Nc1ccccc1[N+](=O)[O-])c1ccccc1	Diaphorase inh 50
CCC1=NN2C(=N)/C(=C\c3cccn3-c3cccc(Cl)c3)C(=O)N=C2S1	Diaphorase inh 59
O=C(O)CSc1nnc(-c2ccccc2Br)n1-c1cccc(C(F)(F)F)c1	none
S=c1[nH]nc(-c2cc(-c3ccco3)[nH]n2)n1-c1ccccc1Cl	Diaphorase inh 71
Cc1sc(NC(=O)c2sc3nc4c(C)cccc4cc3c2N)c(C#N)c1C	Diaphorase inh 59.1
CC(Sc1ccc(S(=O)(=O)N2CCOCC2)cn1)C(=O)Nc1ccc(Cl)cc1Cl (centres undefined)	none (no result: Diaphorase inh, G6PDH CS)
O=C1C(=C(O)c2ccccc2)C(=O)c2ccccc21	none

High-throughput results (PubChem)
